In ChEMBL document CHEMBL4725436, “Gibberellin JRA-003: A Selective Inhibitor of Nuclear Translocation of IKKα” (ACS Med Chem Lett, 2020):
pEC50, pIC50: −log10 of the molar value. Active and inactive are the calls of the source. The rule behind the calls is not given here.

Assays:
[1] = Selectivity index, ratio of IC50 for human Hs895SK cells to EC50 for human HCC1599 cells measured after 24 hrs by CellTiter-Glo luminescent assay; assay type: toxicity; settings: Hs895SK cells (IC50) versus HCC1599 cells (EC50)
Summary of the method: (§1)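 High-throughput viability screen of test agents across a panel of 22 cancerous and noncancerous human cell lines. Viability was read by CellTiter-Glo luminescence.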

[2] = Selectivity index, ratio of IC50 for human Hs888Lu cells to EC50 for human CA46 cells measured after 24 hrs by CellTiter-Glo luminescent assay; assay type: toxicity; settings: Hs888Lu cells (IC50) versus CA46 cells (EC50); summary of the method: as §1
[3] = Selectivity index, ratio of IC50 for human Hs888lu cells to EC50 for human HCC1599 cells measured after 24 hrs by CellTiter-Glo luminescent assay; summary of the method: as §1
[4] = Inhibition of IKKalpha/IKKbeta in human HEK293T cells transfected with firefly luciferase gene assessed as inhibition of IL-1 beta-stimulated NF-kappaB signalling preincubated for 1 hr followed by IL-1 beta stimulation measured after 3 hrs by luciferase reporter gene assay; assay type: cell-based; settings: HEK-293T
CA46 = assay: Cytotoxicity against human CA46 cells assessed as reduction in cell viability measured after 24 hrs by CellTiter-Glo luminescent assay; assay type: functional, cell-based; settings: CA46, 24 h; summary of the method: as §1
[5] = Selectivity index, ratio of IC50 for human Hs895SK cells to EC50 for human HS578T cells measured after 24 hrs by CellTiter-Glo luminescent assay; assay type: toxicity; settings: Hs895SK cells (IC50) versus HS578T cells (EC50); summary of the method: as §1
[6] = Selectivity index, ratio of IC50 for human HS895SK cells to EC50 for human RC-K8 cells measured after 24 hrs by CellTiter-Glo luminescent assay; summary of the method: as §1
[7] = molecular target: T1, Inhibitor of nuclear factor kappa-B kinase subunit beta (Homo sapiens) (UniProt O14920); assay: Inhibition of JRA-031 binding to IKKbeta in TNF-alpha-stimulated human HEK293T cells at 1 uM pretreated with compound for 1 hr followed by labeling with JRA-031 for 1 hr followed by stimulation with TNF-alpha for 1 hr by pull down based mass spectrometry; assay type: cell-based; settings: HEK-293T
T1 sequence (whole entry): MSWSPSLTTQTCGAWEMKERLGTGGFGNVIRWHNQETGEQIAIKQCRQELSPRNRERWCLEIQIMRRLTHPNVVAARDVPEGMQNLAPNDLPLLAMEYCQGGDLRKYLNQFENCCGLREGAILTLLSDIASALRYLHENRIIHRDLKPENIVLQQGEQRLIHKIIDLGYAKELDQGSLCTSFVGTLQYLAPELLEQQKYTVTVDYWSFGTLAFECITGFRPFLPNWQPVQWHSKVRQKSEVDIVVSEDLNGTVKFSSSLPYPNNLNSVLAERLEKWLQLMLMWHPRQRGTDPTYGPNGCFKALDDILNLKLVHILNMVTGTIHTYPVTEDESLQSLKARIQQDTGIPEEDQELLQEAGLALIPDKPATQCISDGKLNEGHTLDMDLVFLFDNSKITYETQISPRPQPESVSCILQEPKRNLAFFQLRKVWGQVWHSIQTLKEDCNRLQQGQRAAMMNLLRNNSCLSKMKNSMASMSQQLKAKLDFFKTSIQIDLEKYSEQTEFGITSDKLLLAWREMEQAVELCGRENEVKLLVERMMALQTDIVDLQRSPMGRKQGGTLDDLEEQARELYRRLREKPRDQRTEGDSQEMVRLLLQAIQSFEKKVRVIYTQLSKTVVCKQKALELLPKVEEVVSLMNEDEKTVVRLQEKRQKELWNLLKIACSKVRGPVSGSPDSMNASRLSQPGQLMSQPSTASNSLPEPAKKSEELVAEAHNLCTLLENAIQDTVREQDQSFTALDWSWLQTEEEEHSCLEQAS

[8] = molecular target: T1, Inhibitor of nuclear factor kappa-B kinase subunit beta (Homo sapiens); assay: Inhibition of IKKbeta in human HeLa cells assessed as reduction in IL-1 beta-stimulated IKK beta nuclear translocation at 10 uM pretreated with compound for 4 hrs followed by stimulation with IL-1 beta for 1 hr by immunohistochemical staining/confocal microscopy; assay type: cell-based
Summary of the method: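 HeLa cells were pretreated with DMSO or test agent for 4 h, then stimulated with IL-1β (or vehicle) for 1 h. NF-κB pathway members were immunostained with AF488-tagged antibodies, nuclei were counterstained with DAPI, and compartmental localization was imaged by confocal microscopy.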

[9] = molecular target: T2, Inhibitor of nuclear factor kappa-B kinase subunit alpha (Homo sapiens) (UniProt O15111); assay: Inhibition of IKK alpha nuclear translocation in human HEK-293T cells assessed as reduction in IKK alpha level in nucleus at 15 uM pretreated with compound for 1 hr followed by stimulation with IL-1 beta for 3 hrs by western blot analysis; assay type: subcellular
T2 sequence (whole entry): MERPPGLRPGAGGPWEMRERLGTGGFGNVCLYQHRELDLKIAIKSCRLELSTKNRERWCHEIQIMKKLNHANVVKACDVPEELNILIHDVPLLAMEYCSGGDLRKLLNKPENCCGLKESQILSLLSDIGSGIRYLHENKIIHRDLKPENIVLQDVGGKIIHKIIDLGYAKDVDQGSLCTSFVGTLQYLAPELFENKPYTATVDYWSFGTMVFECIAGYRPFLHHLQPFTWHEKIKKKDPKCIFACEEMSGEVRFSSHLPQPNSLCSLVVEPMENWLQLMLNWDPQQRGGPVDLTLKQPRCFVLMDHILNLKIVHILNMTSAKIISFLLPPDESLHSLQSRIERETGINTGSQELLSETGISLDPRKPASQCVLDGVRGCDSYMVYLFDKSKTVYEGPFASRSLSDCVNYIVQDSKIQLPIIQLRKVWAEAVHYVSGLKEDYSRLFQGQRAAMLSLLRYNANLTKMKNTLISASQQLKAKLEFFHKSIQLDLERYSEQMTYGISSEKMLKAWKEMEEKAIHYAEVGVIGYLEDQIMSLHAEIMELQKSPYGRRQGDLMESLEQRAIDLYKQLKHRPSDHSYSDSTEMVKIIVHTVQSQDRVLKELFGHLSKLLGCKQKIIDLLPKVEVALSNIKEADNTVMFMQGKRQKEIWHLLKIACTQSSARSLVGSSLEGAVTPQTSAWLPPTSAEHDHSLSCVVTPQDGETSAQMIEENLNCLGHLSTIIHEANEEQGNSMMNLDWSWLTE
Summary of the method: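 HEK 293T cells were pretreated with vehicle or test agent, then stimulated with IL-1β (or vehicle). Cells were lysed and nuclei separated, and the cytosolic and nuclear fractions were each probed for IKKα and IKKβ by Western blotting.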

PSN1 = assay: Cytotoxicity against human PSN1 cells assessed as reduction in cell viability measured after 24 hrs by CellTiter-Glo luminescent assay; assay type: functional, cell-based; settings: PSN1, 24 h; summary of the method: as §1
Hs-578T = assay: Cytotoxicity against human Hs-578T cells assessed as reduction in cell viability measured after 24 hrs by CellTiter-Glo luminescent assay; assay type: functional, cell-based; summary of the method: as §1
NCI-H446 = assay: Cytotoxicity against human NCI-H446 cells assessed as reduction in cell viability measured after 24 hrs by CellTiter-Glo luminescent assay; assay type: functional, cell-based; settings: NCI-H446, 24 h; summary of the method: as §1
[10] = Cytotoxicity against human Hs895T cells assessed as reduction in cell viability measured after 24 hrs by CellTiter-Glo luminescent assay; assay type: functional, cell-based; summary of the method: as §1

pIC50 [4]: 5.22 | inhibition [7]: Active | inhibition [8]: Active | inhibition [9]: Active
SMILES: C=C1C[C@]23C[C@@]1(O)CC[C@H]2[C@@]12C=CC(=O)[C@@](C)(C(=O)O1)[C@H]2[C@@H]3C(=O)OC
selectivity ratio at 24 h [1]: 500 | selectivity ratio at 24 h [2]: 500 | Ratio IC50/EC50 [3]: 500 | pEC50 (CA46): > 7.40 | selectivity ratio at 24 h [5]: > 500 | Ratio IC50/EC50 [6]: 500 | pIC50 (PSN1): < 5.00 | pEC50 (Hs-578T): > 7.40 | pEC50 (NCI-H446): 7.21 | pEC50 [10]: 5.04
